The structures appear in SMILES notation. Converted amounts (≈) assume the structure as drawn.

What all share (type): functional
The subject of one assay is Staphylococcus aureus. The assay is described as follows: Antibacterial activity against Staphylococcus aureus ATCC 13709 after 24 hrs at 37 degC by CLSI protocol based microdilution method. The conditions noted are these: ATCC 13709, 24 h. Summed up:
(§1)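 Macrolide-susceptible strains, broth microdilution MIC per CLSI. Media: Mueller–Hinton broth (MHB) for S. aureus and M. catarrhalis, MHB plus 5% horse serum for streptococci, Haemophilus test medium for H. influenzae. Compounds dissolved in DMF (5 mg/mL stock) and serially twofold diluted in medium over 64 to 0.125 µg/mL. MIC read after 24 h incubation at 37 °C.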

The next assay relates to Streptococcus pneumoniae. Nature of the assay: Antibacterial activity against Streptococcus pneumoniae ATCC […] after 24 hrs at 37 degC by CLSI protocol based microdilution method. Summed up: as §1
(Dilution methods test growth across graded concentrations, often in twofold steps.)

The test system of the next assay is Streptococcus pyogenes. The assay is described as follows: Antibacterial activity against Streptococcus pyogenes ATCC 700294 after 24 hrs at 37 degC by CLSI protocol based microdilution method. To be noted: ATCC 700294, 24 h. In a few lines:
as §1

The next assay deals with Moraxella catarrhalis. The assay is described as follows: Antibacterial activity against Moraxella catarrhalis ATCC 23246 after 24 hrs at 37 degC by CLSI protocol based microdilution method. The conditions noted are these: ATCC 23246, 24 h. In a few lines:
as §1

For the next assay, the system named is Haemophilus influenzae. Nature of the assay: Antibacterial activity against Haemophilus influenzae ATCC 49247 after 24 hrs at 37 degC by CLSI protocol based microdilution method. To be noted: ATCC 49247, 24 h. In a few lines:
as §1

Consider `CC[C@H]1OC(=O)[C@H](C)[C@@H](O[C@H]2C[C@@](C)(OC)[C@@H](O)[C@H](C)O2)[C@H](C)[C@@H](O[C@@H]2O[C@H](C)C[C@H](NC)[C@H]2O)[C@](C)(OC)C[C@@H](C)C(=O)N[C@H](C)[C@@H](O)[C@]1(C)O`, for which the MIC in the assay on Staphylococcus aureus is above 64 µg/mL; in the assay with Streptococcus pneumoniae it was 32 µg/mL (≈ 42.7 µM); in the assay with Streptococcus pyogenes it was 64 µg/mL (≈ 85.5 µM); against Moraxella catarrhalis, 16 µg/mL (≈ 21.4 µM); against Haemophilus influenzae it was above 64 µg/mL.

Take `CC[C@H]1OC(=O)[C@H](C)[C@@H](O[C@H]2C[C@@](C)(OC)[C@@H](O)[C@H](C)O2)[C@H](C)[C@@H](O[C@@H]2O[C@H](C)C[C@H](NC)[C@H]2O)[C@](C)(OC)C[C@@H](C)C(=O)[C@H](C)[C@@H](O)[C@]1(C)O`: the MIC in the assay on Staphylococcus aureus is 4 µg/mL (≈ 5.45 µM); with Streptococcus pneumoniae, below 0.25 µg/mL; in the assay on Streptococcus pyogenes, below 0.25 µg/mL; with Moraxella catarrhalis it was 2 µg/mL (≈ 2.73 µM); against Haemophilus influenzae it was above 64 µg/mL.

Consider `CC[C@H]1OC(=O)[C@H](C)[C@@H](O[C@H]2C[C@@](C)(OC)[C@@H](O)[C@H](C)O2)[C@H](C)[C@@H](O[C@@H]2O[C@H](C)C[C@H](NC)[C@H]2O)[C@](C)(O)C[C@@H](C)CN(C)[C@H](C)[C@@H](O)[C@]1(C)O`, for which the MIC is 16 µg/mL (≈ 21.8 µM) against Staphylococcus aureus; 2 µg/mL (≈ 2.72 µM) in the assay with Streptococcus pneumoniae; 2 µg/mL (≈ 2.72 µM) in the assay with Streptococcus pyogenes; 2 µg/mL (≈ 2.72 µM) against Moraxella catarrhalis; above 64 µg/mL against Haemophilus influenzae.

Regarding `CC[C@H]1OC(=O)[C@H](C)[C@@H](O[C@H]2C[C@@](C)(OC)[C@@H](O)[C@H](C)O2)[C@H](C)[C@@H](O[C@@H]2O[C@H](C)C[C@H](N)[C@H]2O)[C@](C)(OC)C[C@@H](C)C(=O)N[C@H](C)[C@@H](O)[C@]1(C)O`, the MIC in the assay on Staphylococcus aureus, against Streptococcus pneumoniae, with Streptococcus pyogenes, against Moraxella catarrhalis and in the assay with Haemophilus influenzae was above 64 µg/mL throughout.

Regarding `CC[C@H]1OC(=O)[C@H](C)[C@@H](O[C@H]2C[C@@](C)(OC)[C@@H](O)[C@H](C)O2)[C@H](C)[C@@H](O[C@@H]2O[C@H](C)C[C@H](N)[C@H]2O)[C@](C)(OC)C[C@@H](C)C(=O)[C@H](C)[C@@H](O)[C@]1(C)O`, the MIC against Staphylococcus aureus is above 64 µg/mL; against Streptococcus pneumoniae, 2 µg/mL (≈ 2.78 µM); against Streptococcus pyogenes, 2 µg/mL (≈ 2.78 µM); in the assay on Moraxella catarrhalis, 16 µg/mL (≈ 22.2 µM); in the assay on Haemophilus influenzae it was above 64 µg/mL.

In the case of `CC[C@H]1OC(=O)[C@H](C)[C@@H](O[C@H]2C[C@@](C)(OC)[C@@H](O)[C@H](C)O2)[C@H](C)[C@@H](O[C@@H]2O[C@H](C)C[C@H](N)[C@H]2O)[C@](C)(O)C[C@@H](C)CN(C)[C@H](C)[C@@H](O)[C@]1(C)O`, the MIC against Staphylococcus aureus is above 64 µg/mL; against Streptococcus pneumoniae it was 4 µg/mL (≈ 5.55 µM); against Streptococcus pyogenes it was 32 µg/mL (≈ 44.4 µM); in the assay on Moraxella catarrhalis, 8 µg/mL (≈ 11.1 µM); with Haemophilus influenzae, 64 µg/mL (≈ 88.8 µM).

In the case of `CC[C@H]1OC(=O)[C@H](C)[C@@H](O[C@H]2C[C@@](C)(OC)[C@@H](O)[C@H](C)O2)[C@H](C)[C@@H](O[C@@H]2O[C@H](C)C[C@@H]3NC(=O)O[C@@H]23)[C@](C)(OC)C[C@@H](C)C(=O)N[C@H](C)[C@@H](O)[C@]1(C)O`, the MIC with Staphylococcus aureus, against Streptococcus pneumoniae, against Streptococcus pyogenes, in the assay with Moraxella catarrhalis and in the assay on Haemophilus influenzae was above 64 µg/mL each time.

For `CC[C@H]1OC(=O)[C@H](C)[C@@H](O[C@H]2C[C@@](C)(OC)[C@@H](O)[C@H](C)O2)[C@H](C)[C@@H](O[C@@H]2O[C@H](C)C[C@@H]3NC(=O)O[C@@H]23)[C@](C)(OC)C[C@@H](C)C(=O)[C@H](C)[C@@H](O)[C@]1(C)O`, the MIC against Staphylococcus aureus, in the assay with Streptococcus pneumoniae, in the assay with Streptococcus pyogenes, with Moraxella catarrhalis and in the assay on Haemophilus influenzae was above 64 µg/mL each time.

Consider `CC[C@H]1OC(=O)[C@H](C)[C@@H](O[C@H]2C[C@@](C)(OC)[C@@H](O)[C@H](C)O2)[C@H](C)[C@@H](O[C@@H]2O[C@H](C)C[C@@H]3NC(=O)O[C@@H]23)[C@](C)(O)C[C@@H](C)CN(C)[C@H](C)[C@@H](O)[C@]1(C)O`, for which the MIC against Staphylococcus aureus, with Streptococcus pneumoniae, against Streptococcus pyogenes, in the assay with Moraxella catarrhalis and in the assay with Haemophilus influenzae was above 64 µg/mL throughout.

As to `CC[C@H]1OC(=O)[C@H](C)[C@@H](O[C@H]2C[C@@](C)(OC)[C@@H](O)[C@H](C)O2)[C@H](C)[C@@H](O[C@@H]2O[C@H](C)C[C@H]3[C@H]2OC(=O)N3C)[C@](C)(OC)C[C@@H](C)C(=O)N[C@H](C)[C@@H](O)[C@]1(C)O`, the MIC against Staphylococcus aureus, in the assay on Streptococcus pneumoniae, in the assay with Streptococcus pyogenes, against Moraxella catarrhalis and in the assay on Haemophilus influenzae was above 64 µg/mL throughout.

Consider `CC[C@H]1OC(=O)[C@H](C)[C@@H](O[C@H]2C[C@@](C)(OC)[C@@H](O)[C@H](C)O2)[C@H](C)[C@@H](O[C@@H]2O[C@H](C)C[C@H]3[C@H]2OC(=O)N3C)[C@](C)(OC)C[C@@H](C)C(=O)[C@H](C)[C@@H](O)[C@]1(C)O`, for which the MIC against Staphylococcus aureus, against Streptococcus pneumoniae, against Streptococcus pyogenes, in the assay on Moraxella catarrhalis and in the assay with Haemophilus influenzae was above 64 µg/mL in each case.

For `CC[C@H]1OC(=O)[C@H](C)[C@@H](O[C@H]2C[C@@](C)(OC)[C@@H](O)[C@H](C)O2)[C@H](C)[C@@H](O[C@@H]2O[C@H](C)C[C@H]3[C@H]2OC(=O)N3C)[C@](C)(O)C[C@@H](C)CN(C)[C@H](C)[C@@H](O)[C@]1(C)O`, the MIC against Staphylococcus aureus, in the assay on Streptococcus pneumoniae, in the assay with Streptococcus pyogenes, against Moraxella catarrhalis and with Haemophilus influenzae was above 64 µg/mL each time.

In the case of `CC[C@H]1OC(=O)[C@H](C)[C@@H](O[C@H]2C[C@@](C)(OC)[C@@H](O)[C@H](C)O2)[C@H](C)[C@@H](O[C@@H]2O[C@H](C)C[C@H]3[C@H]2OC(=O)N3CC)[C@](C)(OC)C[C@@H](C)C(=O)N[C@H](C)[C@@H](O)[C@]1(C)O`, the MIC with Staphylococcus aureus, in the assay on Streptococcus pneumoniae, in the assay with Streptococcus pyogenes, in the assay on Moraxella catarrhalis and in the assay on Haemophilus influenzae was above 64 µg/mL each time.

Regarding `CCCN1C(=O)O[C@H]2[C@H](O[C@@H]3[C@@H](C)[C@H](O[C@H]4C[C@@](C)(OC)[C@@H](O)[C@H](C)O4)[C@@H](C)C(=O)O[C@H](CC)[C@@](C)(O)[C@H](O)[C@@H](C)NC(=O)[C@H](C)C[C@@]3(C)OC)O[C@H](C)C[C@@H]21`, the MIC against Staphylococcus aureus, against Streptococcus pneumoniae, in the assay with Streptococcus pyogenes, in the assay on Moraxella catarrhalis and against Haemophilus influenzae was above 64 µg/mL in each case.

`CC[C@H]1OC(=O)[C@H](C)[C@@H](O[C@H]2C[C@@](C)(OC)[C@@H](O)[C@H](C)O2)[C@H](C)[C@@H](O[C@@H]2O[C@H](C)C[C@H]3[C@H]2OC(=O)N3CC)[C@](C)(OC)C[C@@H](C)C(=O)[C@H](C)[C@@H](O)[C@]1(C)O`: the MIC in the assay with Staphylococcus aureus, against Streptococcus pneumoniae, in the assay on Streptococcus pyogenes, in the assay on Moraxella catarrhalis and in the assay on Haemophilus influenzae was above 64 µg/mL in each case.

`CCCN1C(=O)O[C@H]2[C@H](O[C@@H]3[C@@H](C)[C@H](O[C@H]4C[C@@](C)(OC)[C@@H](O)[C@H](C)O4)[C@@H](C)C(=O)O[C@H](CC)[C@@](C)(O)[C@H](O)[C@@H](C)C(=O)[C@H](C)C[C@@]3(C)OC)O[C@H](C)C[C@@H]21`: the MIC against Staphylococcus aureus, against Streptococcus pneumoniae, against Streptococcus pyogenes, in the assay with Moraxella catarrhalis and against Haemophilus influenzae was above 64 µg/mL each time.

As for `CC[C@H]1OC(=O)[C@H](C)[C@@H](O[C@H]2C[C@@](C)(OC)[C@@H](O)[C@H](C)O2)[C@H](C)[C@@H](O[C@@H]2O[C@H](C)C[C@H]3[C@H]2OC(=O)N3Cc2ccccc2)[C@](C)(OC)C[C@@H](C)C(=O)[C@H](C)[C@@H](O)[C@]1(C)O`, the MIC against Staphylococcus aureus, against Streptococcus pneumoniae, against Streptococcus pyogenes, against Moraxella catarrhalis and against Haemophilus influenzae was above 64 µg/mL throughout.

For `CC[C@H]1OC(=O)[C@H](C)[C@@H](O[C@H]2C[C@@](C)(OC)[C@@H](O)[C@H](C)O2)[C@H](C)[C@@H](O[C@@H]2O[C@H](C)C[C@H]3[C@H]2OC(=O)N3CC)[C@](C)(O)C[C@@H](C)CN(C)[C@H](C)[C@@H](O)[C@]1(C)O`, the MIC in the assay with Staphylococcus aureus, against Streptococcus pneumoniae, with Streptococcus pyogenes, against Moraxella catarrhalis and against Haemophilus influenzae was above 64 µg/mL throughout.

As to `CCCN1C(=O)O[C@H]2[C@H](O[C@@H]3[C@@H](C)[C@H](O[C@H]4C[C@@](C)(OC)[C@@H](O)[C@H](C)O4)[C@@H](C)C(=O)O[C@H](CC)[C@@](C)(O)[C@H](O)[C@@H](C)N(C)C[C@H](C)C[C@@]3(C)O)O[C@H](C)C[C@@H]21`, the MIC in the assay on Staphylococcus aureus, against Streptococcus pneumoniae, against Streptococcus pyogenes, against Moraxella catarrhalis and in the assay on Haemophilus influenzae was above 64 µg/mL each time.

On to `CC[C@H]1OC(=O)[C@H](C)[C@@H](O[C@H]2C[C@@](C)(OC)[C@@H](O)[C@H](C)O2)[C@H](C)[C@@H](O[C@@H]2O[C@H](C)C[C@H](N(C)C)[C@H]2O)[C@](C)(OC)C[C@@H](C)C(=O)N[C@H](C)[C@@H](O)[C@]1(C)O`, for which the MIC was found to be 32 µg/mL (≈ 41.9 µM) in the assay with Staphylococcus aureus; 1 µg/mL (≈ 1.31 µM) with Streptococcus pneumoniae; 4 µg/mL (≈ 5.24 µM) with Streptococcus pyogenes; 0.5 µg/mL (≈ 0.655 µM) in the assay with Moraxella catarrhalis; 16 µg/mL (≈ 21 µM) in the assay with Haemophilus influenzae.

These data come from ChEMBL document CHEMBL2021818, “Novel desosamine-modified 14- and 15-membered macrolides without antibacterial activity” (2012).
